{
  "source": "ChEMBL document CHEMBL1671788",
  "about": "“Discovery, synthesis, and structure-activity relationship development of a series of N-(4-acetamido)phenylpicolinamides as positive allosteric modulators of metabotropic glutamate receptor 4 (mGlu(4)) with CNS exposure in rats” (J Med Chem, 2011)",
  "key": {"[1]": {"target": "Metabotropic glutamate receptor 2 (Rattus norvegicus) (UniProt P31421)", "experiment": "Positive allosteric modulation in rat mGluR2 receptor expressed in HEK293 cells assessed as effect on thallium flux at 10 uM relative to glutamate", "assay_type": "cell-based", "how_it_was_run": "(§1)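 HEK-293 cells co-expressing the rat receptor and GIRK channels, plated at 15,000 cells/well overnight, then loaded with BTC-AM (1.7 µM) for 1 h at room temperature. Vehicle or compound at 10 µM final was added, and 2.5 min later a full glutamate concentration-response was given in thallium-containing buffer. Thallium flux was read by fluorescence and the leftward or rightward shift of the glutamate curve recorded.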"}, "[2]": {"target": "Metabotropic glutamate receptor 4 (Rattus norvegicus, UniProt P31423)", "experiment": "Positive allosteric modulation of rat mGluR4 expressed in CHO cells coexpressing Gqi5 assessed as calcium mobilization", "assay_type": "functional, cell-based", "settings": "read-out: EC50"}, "[3]": {"experiment": "AUC in Sprague-Dawley rat plasma at 10 mg/kg, sc", "assay_type": "ADME, organism-based", "design": "dose 10 mg/kg, route subcutaneous"}, "[4]": {"target": "Metabotropic glutamate receptor 4 (Rattus norvegicus) (UniProt P31423)", "experiment": "Positive allosteric modulation of rat mGluR4 expressed in CHO cells coexpressing Gqi5 assessed as calcium mobilization relative to PHCCC", "assay_type": "functional, cell-based"}, "[5]": {"target": "Metabotropic glutamate receptor 1 (Rattus norvegicus) (UniProt P23385)", "sequence (P23385 19-1199 limits assumed)": "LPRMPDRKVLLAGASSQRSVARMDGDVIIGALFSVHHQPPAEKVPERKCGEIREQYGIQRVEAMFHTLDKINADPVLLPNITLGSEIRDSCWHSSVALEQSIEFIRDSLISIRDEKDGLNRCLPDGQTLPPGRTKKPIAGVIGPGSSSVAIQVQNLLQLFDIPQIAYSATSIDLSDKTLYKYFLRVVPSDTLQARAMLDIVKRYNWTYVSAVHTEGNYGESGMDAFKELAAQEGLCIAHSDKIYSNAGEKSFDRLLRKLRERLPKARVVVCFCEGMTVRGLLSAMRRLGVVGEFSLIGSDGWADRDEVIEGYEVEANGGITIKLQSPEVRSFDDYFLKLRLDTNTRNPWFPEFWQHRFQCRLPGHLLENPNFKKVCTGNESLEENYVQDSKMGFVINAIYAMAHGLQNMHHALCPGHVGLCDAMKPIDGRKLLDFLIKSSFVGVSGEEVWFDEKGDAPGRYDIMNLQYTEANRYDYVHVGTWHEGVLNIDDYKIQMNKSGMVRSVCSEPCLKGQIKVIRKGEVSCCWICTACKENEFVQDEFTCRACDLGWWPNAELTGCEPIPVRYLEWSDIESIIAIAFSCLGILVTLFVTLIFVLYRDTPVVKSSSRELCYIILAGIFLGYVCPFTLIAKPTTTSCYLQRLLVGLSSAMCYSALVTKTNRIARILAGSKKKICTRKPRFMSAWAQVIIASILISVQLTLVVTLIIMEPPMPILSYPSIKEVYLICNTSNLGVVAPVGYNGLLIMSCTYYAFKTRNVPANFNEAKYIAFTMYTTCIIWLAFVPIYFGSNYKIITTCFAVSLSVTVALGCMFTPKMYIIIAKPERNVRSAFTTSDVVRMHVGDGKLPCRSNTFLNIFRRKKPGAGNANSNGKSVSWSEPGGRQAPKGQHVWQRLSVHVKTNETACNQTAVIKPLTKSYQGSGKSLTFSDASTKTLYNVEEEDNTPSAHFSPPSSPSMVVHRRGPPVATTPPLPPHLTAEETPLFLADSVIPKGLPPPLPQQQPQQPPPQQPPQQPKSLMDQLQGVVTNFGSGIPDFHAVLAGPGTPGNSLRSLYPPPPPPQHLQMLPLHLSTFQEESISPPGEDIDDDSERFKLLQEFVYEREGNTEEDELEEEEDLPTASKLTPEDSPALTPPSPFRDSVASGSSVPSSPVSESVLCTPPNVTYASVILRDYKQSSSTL", "experiment": "Positive allosteric modulation in rat mGluR1 receptor expressed in HEK293 cells assessed as effect on calcium mobilization at 10 uM relative to glutamate"}, "[6]": {"experiment": "in vivo", "settings": "Sprague-Dawley, rat, sc, 10 mg/kg"}, "[7]": {"target": "Metabotropic glutamate receptor 5 (Rattus norvegicus) (UniProt P31424)", "sequence (P31424 21-1203 limits assumed)": "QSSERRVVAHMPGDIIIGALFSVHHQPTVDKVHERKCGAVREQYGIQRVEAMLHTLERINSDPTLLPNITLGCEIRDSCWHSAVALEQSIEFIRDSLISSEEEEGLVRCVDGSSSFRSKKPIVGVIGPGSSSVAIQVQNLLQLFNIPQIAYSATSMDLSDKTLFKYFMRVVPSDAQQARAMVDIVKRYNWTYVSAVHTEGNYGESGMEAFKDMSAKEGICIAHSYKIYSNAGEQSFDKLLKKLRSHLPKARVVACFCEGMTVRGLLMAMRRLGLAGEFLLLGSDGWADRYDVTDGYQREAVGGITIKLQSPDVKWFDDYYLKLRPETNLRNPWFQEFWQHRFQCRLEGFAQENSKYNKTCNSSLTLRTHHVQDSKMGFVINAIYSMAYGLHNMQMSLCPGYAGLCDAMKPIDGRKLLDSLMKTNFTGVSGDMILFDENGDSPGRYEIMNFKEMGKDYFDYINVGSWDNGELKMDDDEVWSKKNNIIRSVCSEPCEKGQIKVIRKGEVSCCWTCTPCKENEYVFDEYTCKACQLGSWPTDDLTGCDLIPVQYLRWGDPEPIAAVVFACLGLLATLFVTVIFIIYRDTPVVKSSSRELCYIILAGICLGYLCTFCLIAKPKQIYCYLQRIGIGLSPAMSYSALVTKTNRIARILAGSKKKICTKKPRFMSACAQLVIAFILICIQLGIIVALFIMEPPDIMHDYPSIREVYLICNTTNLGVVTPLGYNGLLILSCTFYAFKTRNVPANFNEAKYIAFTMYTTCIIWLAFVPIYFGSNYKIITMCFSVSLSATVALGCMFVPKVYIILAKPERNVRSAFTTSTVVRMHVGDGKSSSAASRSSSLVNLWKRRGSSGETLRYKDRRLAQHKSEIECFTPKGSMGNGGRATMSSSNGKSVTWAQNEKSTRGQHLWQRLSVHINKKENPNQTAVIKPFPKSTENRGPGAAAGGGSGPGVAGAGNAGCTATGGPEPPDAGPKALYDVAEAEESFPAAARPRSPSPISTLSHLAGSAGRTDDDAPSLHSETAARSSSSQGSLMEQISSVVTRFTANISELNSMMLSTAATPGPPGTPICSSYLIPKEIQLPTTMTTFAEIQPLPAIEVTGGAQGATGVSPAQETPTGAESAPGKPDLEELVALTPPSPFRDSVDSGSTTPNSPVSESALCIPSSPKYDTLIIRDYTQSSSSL", "experiment": "Positive allosteric modulation in rat mGluR5 receptor expressed in HEK293 cells assessed as effect on calcium mobilization at 10 uM relative to glutamate"}, "[8]": {"target": "Cytochrome P450 3A4 (Homo sapiens, UniProt P08684)", "sequence (P08684 whole entry)": "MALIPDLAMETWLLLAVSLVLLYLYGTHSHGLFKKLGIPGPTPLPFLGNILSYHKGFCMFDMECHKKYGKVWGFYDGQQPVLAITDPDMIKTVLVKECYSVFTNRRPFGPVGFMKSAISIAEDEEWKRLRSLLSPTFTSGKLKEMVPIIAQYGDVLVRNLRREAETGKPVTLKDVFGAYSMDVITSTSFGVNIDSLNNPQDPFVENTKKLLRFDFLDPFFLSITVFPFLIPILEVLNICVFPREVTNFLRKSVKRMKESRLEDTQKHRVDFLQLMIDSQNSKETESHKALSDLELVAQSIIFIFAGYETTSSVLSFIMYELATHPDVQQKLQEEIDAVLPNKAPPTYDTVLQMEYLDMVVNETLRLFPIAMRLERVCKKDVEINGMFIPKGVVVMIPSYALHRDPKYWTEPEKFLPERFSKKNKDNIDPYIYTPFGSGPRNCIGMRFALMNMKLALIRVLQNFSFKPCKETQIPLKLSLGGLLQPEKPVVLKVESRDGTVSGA", "experiment": "Inhibition of human CYP3A4", "how_it_was_run": "(§2)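 Human liver microsomes (final 0.1 mg/mL) in 0.1 M potassium phosphate, pH 7.4, with a probe cocktail: phenacetin 10 µM (1A2), diclofenac 5 µM (2C9), dextromethorphan 5 µM (2D6) and midazolam 2 µM (3A4). Compound at 100 nM–30 µM final, in duplicate, preincubated 15 min at 37 °C. NADPH (1 mM) reaction ran 8 min, was quenched with cold acetonitrile, and read by LC/MS/MS (MRM). IC50 determined.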"}, "[9]": {"experiment": "Plasma protein binding in Sprague-Dawley rat", "assay_type": "ADME, cell-free", "settings": "read-out: PPB", "how_it_was_run": "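Equilibrium dialysis of compound spiked into rat plasma against 25 mM phosphate buffer, pH 7.4. Dialysis ran 4 h at 37 °C with shaking. Both chambers were matrix-matched, extracted with cold acetonitrile and quantified by LC/MS/MS. Triplicate within one plate.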"}, "[10]": {"system": "Plasma", "experiment": "AUC in Sprague-Dawley rat brain at 10 mg/kg, sc", "assay_type": "ADME, organism-based", "design": "dose 10 mg/kg, route subcutaneous", "settings": "in vivo"}, "[11]": {"experiment": "Cmax in Sprague-Dawley rat brain at 10 mg/kg, sc", "assay_type": "ADME, organism-based", "design": "dose 10 mg/kg, route subcutaneous", "how_it_was_run": "(§3)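 Rats dosed subcutaneously at 10 mg/kg as a 10% tween 80 microsuspension. […] In vivo samples were quantified by LC/MS/MS (ESI, positive-mode MRM) after gradient elution on a C18 column.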"}, "[12]": {"experiment": "in vivo", "settings": "Sprague-Dawley, rat, brain/plasma, iv, 1 mg/kg"}, "[13]": {"target": "Cytochrome P450 2C9 (Homo sapiens, UniProt P11712)", "sequence (P11712 whole entry)": "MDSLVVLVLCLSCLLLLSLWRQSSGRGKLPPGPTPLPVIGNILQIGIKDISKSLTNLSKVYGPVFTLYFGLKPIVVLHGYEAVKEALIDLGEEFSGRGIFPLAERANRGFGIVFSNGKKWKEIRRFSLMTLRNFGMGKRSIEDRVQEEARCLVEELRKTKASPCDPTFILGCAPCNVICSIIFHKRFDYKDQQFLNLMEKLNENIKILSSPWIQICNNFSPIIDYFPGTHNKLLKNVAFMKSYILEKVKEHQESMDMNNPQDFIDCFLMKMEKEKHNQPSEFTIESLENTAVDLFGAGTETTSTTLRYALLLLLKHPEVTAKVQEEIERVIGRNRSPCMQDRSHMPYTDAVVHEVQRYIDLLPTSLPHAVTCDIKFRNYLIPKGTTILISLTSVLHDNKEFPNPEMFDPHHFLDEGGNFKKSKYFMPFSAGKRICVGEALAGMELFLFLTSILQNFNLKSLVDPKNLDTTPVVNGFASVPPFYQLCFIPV", "experiment": "Inhibition of human CYP2C9", "how_it_was_run": "as §2"}, "[14]": {"target": "Metabotropic glutamate receptor 6 (Rattus norvegicus) (UniProt P35349)", "sequence (P35349 whole entry)": "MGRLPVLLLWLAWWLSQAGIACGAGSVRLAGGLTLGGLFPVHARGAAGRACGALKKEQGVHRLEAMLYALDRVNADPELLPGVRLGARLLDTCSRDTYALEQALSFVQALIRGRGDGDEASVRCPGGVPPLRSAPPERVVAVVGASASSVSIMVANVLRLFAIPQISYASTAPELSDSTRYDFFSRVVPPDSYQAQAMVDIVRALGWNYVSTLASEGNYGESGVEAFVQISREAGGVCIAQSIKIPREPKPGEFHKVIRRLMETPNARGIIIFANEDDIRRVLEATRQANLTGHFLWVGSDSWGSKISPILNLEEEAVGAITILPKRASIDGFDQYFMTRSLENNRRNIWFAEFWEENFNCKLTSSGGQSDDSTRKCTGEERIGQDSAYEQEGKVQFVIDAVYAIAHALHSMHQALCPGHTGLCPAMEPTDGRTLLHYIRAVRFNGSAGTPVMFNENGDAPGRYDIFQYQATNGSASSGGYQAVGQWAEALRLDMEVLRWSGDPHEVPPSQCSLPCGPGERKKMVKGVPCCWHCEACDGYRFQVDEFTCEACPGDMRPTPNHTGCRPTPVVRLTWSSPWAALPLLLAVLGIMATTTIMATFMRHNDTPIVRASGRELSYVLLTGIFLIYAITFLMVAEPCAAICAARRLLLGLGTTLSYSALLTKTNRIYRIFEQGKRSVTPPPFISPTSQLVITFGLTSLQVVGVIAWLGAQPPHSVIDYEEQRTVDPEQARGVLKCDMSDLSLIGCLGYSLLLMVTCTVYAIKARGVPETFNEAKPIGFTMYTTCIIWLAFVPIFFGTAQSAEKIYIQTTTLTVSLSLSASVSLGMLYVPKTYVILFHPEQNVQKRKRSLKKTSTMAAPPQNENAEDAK", "experiment": "Positive allosteric modulation in rat mGluR6 receptor expressed in HEK293 cells assessed as effect on thallium flux at 10 uM relative to glutamate", "assay_type": "cell-based"}, "[15]": {"target": "Cytochrome P450 2D6 (Homo sapiens, UniProt P10635)", "sequence (P10635 whole entry)": "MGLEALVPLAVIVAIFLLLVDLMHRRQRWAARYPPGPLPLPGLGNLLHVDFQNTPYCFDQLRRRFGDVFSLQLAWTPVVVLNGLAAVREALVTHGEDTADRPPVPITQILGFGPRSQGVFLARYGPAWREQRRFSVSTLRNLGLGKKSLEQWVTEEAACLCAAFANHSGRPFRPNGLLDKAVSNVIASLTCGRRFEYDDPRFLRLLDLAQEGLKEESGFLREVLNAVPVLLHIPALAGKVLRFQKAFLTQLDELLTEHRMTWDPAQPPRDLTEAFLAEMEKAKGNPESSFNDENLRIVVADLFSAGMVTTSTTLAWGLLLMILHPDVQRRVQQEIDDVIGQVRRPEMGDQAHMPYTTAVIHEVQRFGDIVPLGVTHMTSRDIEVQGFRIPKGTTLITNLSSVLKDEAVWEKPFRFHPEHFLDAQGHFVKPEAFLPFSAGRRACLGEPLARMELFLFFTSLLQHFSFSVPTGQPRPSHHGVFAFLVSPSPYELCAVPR", "experiment": "Inhibition of human CYP2D6", "how_it_was_run": "as §2"}, "[16]": {"system": "Plasma", "experiment": "Cmax in Sprague-Dawley rat plasma at 10 mg/kg, sc", "assay_type": "ADME, organism-based", "design": "dose 10 mg/kg, route subcutaneous", "settings": "in vivo", "how_it_was_run": "as §3"}, "[17]": {"target": "T1, Cytochrome P450 1A2 (Homo sapiens, UniProt P05177)", "T1 sequence (P05177 whole entry)": "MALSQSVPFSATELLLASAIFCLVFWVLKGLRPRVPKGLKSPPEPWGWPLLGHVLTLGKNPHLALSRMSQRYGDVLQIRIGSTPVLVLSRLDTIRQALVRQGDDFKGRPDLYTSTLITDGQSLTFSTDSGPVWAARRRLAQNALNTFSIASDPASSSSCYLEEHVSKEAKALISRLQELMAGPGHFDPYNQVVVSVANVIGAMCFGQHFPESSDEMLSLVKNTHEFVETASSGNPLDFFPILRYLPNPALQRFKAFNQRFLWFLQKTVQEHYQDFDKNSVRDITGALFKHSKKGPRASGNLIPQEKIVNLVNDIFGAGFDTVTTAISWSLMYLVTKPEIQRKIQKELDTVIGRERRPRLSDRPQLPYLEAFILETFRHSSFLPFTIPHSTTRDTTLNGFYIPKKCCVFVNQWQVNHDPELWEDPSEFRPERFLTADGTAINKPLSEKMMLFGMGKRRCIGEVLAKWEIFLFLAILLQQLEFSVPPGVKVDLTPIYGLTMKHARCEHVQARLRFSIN", "experiment": "Inhibition of human CYP1A2", "how_it_was_run": "as §2"}, "[18]": {"target": "Metabotropic glutamate receptor 3 (Rattus norvegicus) (UniProt P31422)", "experiment": "Positive allosteric modulation in rat mGluR3 receptor expressed in HEK293 cells assessed as effect on thallium flux at 10 uM relative to glutamate", "assay_type": "cell-based", "how_it_was_run": "as §1"}, "[19]": {"target": "Metabotropic glutamate receptor 4 (Homo sapiens, UniProt Q14833)", "experiment": "Positive allosteric modulation of human mGluR4 expressed in CHO cells coexpressing Gqi5 assessed as calcium mobilization relative to PHCCC", "assay_type": "functional, cell-based", "how_it_was_run": "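CHO cells stably expressing human mGlu4 with Gqi5 were plated at 30,000 cells/well and grown overnight. Cells were loaded with 1 µM Fluo-4 AM for 45 min at 37 °C in HBSS/HEPES/2.5 mM probenecid buffer. […] Ca2+ fluorescence was read (ex 470, em 540 nm). Curves were fitted with a four-parameter logistic; ≥3 independent runs in triplicate.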"}},
  "note": "Calls of active or inactive are those of the source. The rule behind the calls is not given here.",
  "data": [
    {"compound": "O=C(Nc1ccc(NC(=O)c2ccccc2Cl)c(Cl)c1)c1ccccn1", "values": [
      {"measurement": "Activity", "setting": "[1]", "value": "inactive"},
      {"measurement": "EC50", "setting": "[2]", "value": 570, "unit": "nM"},
      {"measurement": "AUC(0-t)", "setting": "[3]", "value": 658, "unit": "ng·h/mL"},
      {"measurement": "Activity", "setting": "[4]", "value": 128, "unit": "%"},
      {"measurement": "Activity", "setting": "[5]", "value": "inactive"},
      {"measurement": "Tmax", "setting": "[6]", "value": 30, "unit": "min"},
      {"measurement": "Activity", "setting": "[7]", "value": "inactive"},
      {"measurement": "INH", "setting": "[8]", "value": "> 30", "unit": "µM"},
      {"measurement": "fraction unbound", "setting": "[9]", "value": "< 0.005"},
      {"measurement": "AUC", "setting": "[10]", "value": 681, "unit": "ng·h/g"},
      {"measurement": "Cmax", "setting": "[11]", "value": 163, "unit": "ng/g"},
      {"measurement": "Kp", "setting": "[12]", "value": 1.04},
      {"measurement": "INH", "setting": "[13]", "value": 11.8, "unit": "µM"},
      {"measurement": "Activity", "setting": "[14]", "value": "inactive"},
      {"measurement": "INH", "setting": "[15]", "value": 13.1, "unit": "µM"},
      {"measurement": "Cmax", "setting": "[16]", "value": 198.1, "unit": "ng/mL"},
      {"measurement": "INH", "setting": "[17]", "value": "> 30", "unit": "µM"},
      {"measurement": "Activity", "setting": "[18]", "value": "inactive"},
      {"measurement": "Activity", "setting": "[19]", "value": 77.9, "unit": "%"}
    ]}
  ]
}
